IDH1 mut inh: IDH1 R132H (human) inhibition; IDH1 R132H reductase, diaphorase/resazurin fluorescence, 60 min; 70,000 tested, 0.18% active; inhibition, % at 10 µM; O75874; AID 624101; in the data active = inhibition above about 34%; inconclusive = no clear call, values can overlap the other calls; inactive = below about 11%
Target sequence (O75874 whole entry R132H): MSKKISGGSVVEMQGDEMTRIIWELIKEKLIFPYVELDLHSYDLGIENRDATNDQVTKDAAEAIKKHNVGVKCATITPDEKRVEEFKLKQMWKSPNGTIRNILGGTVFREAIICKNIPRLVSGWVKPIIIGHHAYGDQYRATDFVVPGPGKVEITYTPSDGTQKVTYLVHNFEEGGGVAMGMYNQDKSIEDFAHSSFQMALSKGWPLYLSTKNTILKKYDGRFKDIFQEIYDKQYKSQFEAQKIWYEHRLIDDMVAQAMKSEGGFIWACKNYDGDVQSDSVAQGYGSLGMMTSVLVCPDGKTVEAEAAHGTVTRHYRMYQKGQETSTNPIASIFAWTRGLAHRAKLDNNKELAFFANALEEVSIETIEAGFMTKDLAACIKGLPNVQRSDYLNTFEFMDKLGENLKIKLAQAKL
T cruzi growth-1: T. cruzi proliferation inhibition; T. cruzi beta-gal in NIH3T3, GalScreen luminescence, 90 h; inhibition, % at 8.34 µM; 77,000 tested, 5.9% active; AID 624255;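 active = mean inhibition above about 93%, with at least 55% of replicates each passing it, limit read from the data, passing the limit was not always enough; inconclusive = only one of those two conditions holds; inactive = neither condition holds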
GASC1 inh: KDM4C (human) demethylase inhibition; Q9H3R0; inhibition, % at 12.5 µM; GST-KDM4C 2-372, H3K9me3 peptide, LANCE TR-FRET; AID 720574; 96,000 tested, 0.15% active;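 active = mean replicate inhibition above about 25%, with at least 55% of replicates also reaching it, limit read from the data, passing the limit was not always enough; inconclusive = only one of those two conditions met; inactive = neither condition met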
Target sequence (Q9H3R0 2-372 limits assumed): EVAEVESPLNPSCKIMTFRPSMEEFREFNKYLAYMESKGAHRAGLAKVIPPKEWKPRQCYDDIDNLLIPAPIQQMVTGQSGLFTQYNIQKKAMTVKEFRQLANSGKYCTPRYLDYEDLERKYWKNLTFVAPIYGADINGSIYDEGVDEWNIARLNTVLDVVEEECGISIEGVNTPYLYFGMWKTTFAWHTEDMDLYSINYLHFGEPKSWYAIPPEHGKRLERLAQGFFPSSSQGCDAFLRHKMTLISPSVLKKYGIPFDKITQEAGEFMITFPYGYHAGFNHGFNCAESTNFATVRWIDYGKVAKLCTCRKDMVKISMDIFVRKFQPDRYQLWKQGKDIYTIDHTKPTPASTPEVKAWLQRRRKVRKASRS
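System: N-terminal GST-fused human GASC-1 (KDM4C) fragment, residues 2-372; amount: enzyme final amount 10 nM; incubation: reaction 30 min RT, detection step 1 h RT; medium: HEPES buffer, pH 7.5, plus ascorbate; technique: LANCE TR-FRET, Eu antibody, ULight-streptavidin, EDTA, ex 340 nm, em 618/671 nm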
T cruzi growth-2: inhibitors of T. cruzi proliferation; AID 651739; T. cruzi beta-gal in NIH3T3, GalScreen luminescence, 90 h; 5,600 tested, 72% active; shares compounds with T cruzi growth-1; inhibition, % at 8.35 µM;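 active = mean replicate inhibition above about 95% and at least 55% of replicates individually reaching it, limit read from the data; inconclusive = only one of the two criteria is met; inactive = neither criterion is met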
T cruzi growth-3: inhibitors of T. cruzi proliferation; shares compounds with T cruzi growth-1; T. cruzi beta-gal in NIH3T3, GalScreen luminescence, 90 h; inhibition, % at 2.09 µM; 5,600 tested, 21% active; AID 651740;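 active = mean inhibition above about 95%, with at least 55% of replicates also reaching it, limit read from the data; inconclusive = meets just one of the two conditions; inactive = meets neither condition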
3T3 cytotox: kills mouse NIH/3T3 fibroblasts; shares compounds with T cruzi growth-1; NIH/3T3 viability, CellTiter-Glo ATP luminescence, 90 h; cytotoxicity (signal decrease), % at 8.35 µM; 5,600 tested, 14% active;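 active = mean signal decrease across replicates above about 35% based on untreated-well scatter, with enough replicates individually passing, limit read from the data; inconclusive = no rule stated though some were filed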
3T3 cytotox 2: NIH/3T3 (mouse) viability loss; shares compounds with T cruzi growth-1; NIH/3T3 viability, CellTiter-Glo ATP luminescence, 90 h; inhibition, % at 24.9 µM; 5,600 tested, 56% active; AID 651744;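 active = mean loss of cell viability signal at or above a set limit, and enough replicates individually reaching it; inconclusive = meets only the mean limit or only the replicate share; inactive = meets neither condition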
Of the large screens only hits and unclear results are named; the others gave an inactive call (follow-up assays come after a bar, where shown). Shown is part of a subset that was picked to be rich in hits.

C[C@H]1CN([C@@H](C)CO)S(=O)(=O)c2ccc(-c3cccc(F)c3)cc2O[C@@H]1CN(C)S(C)(=O)=O	none
CCOc1cc(C2c3c(oc4ccc(F)cc4c3=O)C(=O)N2CCc2ccc(OC)cc2)ccc1O (stereo unspecified)	none (no result: T cruzi growth-1, GASC1 inh)
COCC(=O)Nc1ccc2c(c1)[C@H]1C[C@@H](CC(=O)NCc3ccc(-c4ccccc4)cc3)O[C@H](CO)[C@H]1O2	T cruzi growth-1 102 | T cruzi growth-2 inactive | T cruzi growth-3 inactive | 3T3 cytotox inactive | 3T3 cytotox 2 inactive
C[C@@H]1CN([C@H](C)CO)C(=O)c2cc(NS(=O)(=O)c3ccc(Cl)cc3)ccc2O[C@@H](C)CCCCO[C@@H]1CN(C)S(=O)(=O)c1cccs1	T cruzi growth-1 101 (no result: IDH1 mut inh) | T cruzi growth-2 116 | T cruzi growth-3 inactive | 3T3 cytotox inactive | 3T3 cytotox 2 inactive
Cc1ccc(S(=O)(=O)N(C)C[C@H]2OCCCC[C@H](C)Oc3ccc(NC(=O)Cc4ccccc4)cc3C(=O)N([C@@H](C)CO)C[C@H]2C)cc1	none
C[C@@H]1CCCCO[C@@H](CN(C)C(=O)Nc2ccc(C(F)(F)F)cc2)[C@H](C)CN([C@@H](C)CO)C(=O)c2cc(NC(=O)CCC(F)(F)F)ccc2O1	T cruzi growth-1 101.0 | T cruzi growth-2 106.4 | T cruzi growth-3 inactive | 3T3 cytotox inactive | 3T3 cytotox 2 inactive
Cc1ccc(-c2ccc3c(c2)O[C@@H](CN(C)C(=O)Nc2ccccc2)[C@@H](C)CN([C@H](C)CO)S3(=O)=O)cc1	none (no result: T cruzi growth-1)
CC(=O)NC[C@H]1[C@@H](c2ccc(-c3cccnc3)cc2)[C@@H](CO)N1C(=O)C1CC1	none (no result: IDH1 mut inh)
C[C@@H]1CN([C@H](C)CO)C(=O)c2cc(NC(=O)Nc3cccc4ccccc34)ccc2O[C@H]1CN(C)Cc1ccc(-c2ccccc2)cc1	T cruzi growth-1 112.3 | T cruzi growth-2 103.2 | T cruzi growth-3 inactive | 3T3 cytotox inactive | 3T3 cytotox 2 inactive
COc1cccc(-c2ccc3c(c2)O[C@@H](CN(C)C(=O)C2CCCCC2)[C@H](C)CN([C@@H](C)CO)S3(=O)=O)c1	T cruzi growth-1 111.8 (no result: IDH1 mut inh) | T cruzi growth-2 105.2 | T cruzi growth-3 inactive | 3T3 cytotox inactive | 3T3 cytotox 2 90.0
Cc1ccc(C)c(OCC(=O)Nc2cccc(C(=O)O)c2C)c1	none (no result: T cruzi growth-1, GASC1 inh)
CN1c2ccc(-c3ccc(F)cc3)cc2[C@H]2[C@H](CCN2C(=O)Cc2ccccn2)[C@@H]1CO	T cruzi growth-1 inconclusive (no result: IDH1 mut inh) | T cruzi growth-2 110 | T cruzi growth-3 inactive | 3T3 cytotox inactive | 3T3 cytotox 2 inactive
O=C(O)CNC(=O)CN1C(=O)c2ccccc2C1=O	none (no result: T cruzi growth-1, GASC1 inh)
O=C(C[C@@H]1CC[C@H]2[C@@H](COC[C@H](O)CN2S(=O)(=O)c2cccc(Cl)c2)O1)Nc1ccc(-c2ccccc2)cc1	T cruzi growth-1 inconclusive (no result: IDH1 mut inh) | T cruzi growth-2 110.0 | T cruzi growth-3 inactive | 3T3 cytotox inactive | 3T3 cytotox 2 105.3
CCCn1c(=O)cc(N)n(-c2ccc(Cl)cc2)c1=O	none (no result: T cruzi growth-1, GASC1 inh)
Cc1cc(OCC(=O)Nc2ccc3oc(-c4ccncc4)nc3c2)cc(C)c1Cl	none (no result: T cruzi growth-1, GASC1 inh)
C[C@H]1CN([C@@H](C)CO)C(=O)c2cc(C#Cc3cccc(F)c3)cnc2O[C@H]1CN(C)C(=O)C1CCC1	none
Cc1ccc(S(=O)(=O)Nc2ccc3c(c2)C(=O)N([C@@H](C)CO)C[C@H](C)[C@H](CN(C)S(=O)(=O)c2ccc(C)cc2)OCCCC[C@@H](C)O3)cc1	none
COc1cccc(-c2ccc3c(c2)O[C@@H](CN(C)C(=O)C2CCOCC2)[C@H](C)CN([C@@H](C)CO)S3(=O)=O)c1	none (no result: T cruzi growth-1)
C[C@@H]1CN([C@H](C)CO)C(=O)c2cccc(NC(=O)C3CCCCC3)c2O[C@H]1CN(C)C(=O)Nc1ccc(F)cc1	none
CCCC#Cc1ccc2c(c1)O[C@H](CN(C)Cc1cccnc1)[C@@H](C)CN([C@H](C)CO)S2(=O)=O	T cruzi growth-1 123 | T cruzi growth-2 106 | T cruzi growth-3 104 | 3T3 cytotox inactive | 3T3 cytotox 2 92
C[C@H]1CN([C@@H](C)CO)S(=O)(=O)c2ccc(Br)cc2O[C@H]1CN(C)Cc1ccccc1	none
Cc1ccc(S(=O)(=O)N(C)C[C@H]2OCCCC[C@H](C)Oc3ccc(NC(=O)Nc4ccc5c(c4)OCO5)cc3C(=O)N([C@@H](C)CO)C[C@@H]2C)cc1	none (no result: T cruzi growth-1)
C[C@@H]1CCCCO[C@H](CN(C)S(=O)(=O)c2ccc(Cl)cc2)[C@@H](C)CN([C@@H](C)CO)C(=O)c2cc(NC(=O)Nc3ccc4c(c3)OCO4)ccc2O1	T cruzi growth-1 103 (no result: IDH1 mut inh) | T cruzi growth-2 108 | T cruzi growth-3 104 | 3T3 cytotox inactive | 3T3 cytotox 2 inactive
Cc1cc(C)nc(SCC(=O)c2ccc(Oc3ccccc3)cc2)n1	none (no result: T cruzi growth-1, GASC1 inh)
CC1(C)Cc2c(sc3nc(SCc4ccccc4)nc(NCc4ccco4)c23)CO1	none (no result: T cruzi growth-1, GASC1 inh)
C[C@@H]1CCCCO[C@@H](CN(C)S(=O)(=O)c2cccs2)[C@@H](C)CN([C@@H](C)CO)C(=O)c2cc(NS(=O)(=O)c3ccc(Cl)cc3)ccc2O1	none
C[C@@H]1CN([C@H](C)CO)C(=O)c2cccc(NC(=O)Nc3ccc4c(c3)OCO4)c2O[C@@H]1CN(C)Cc1ccc(Cl)c(Cl)c1	none (no result: IDH1 mut inh)
C[C@H](CO)N1C[C@H](C)[C@H](CN(C)Cc2ccccc2)Oc2cc(Br)ccc2S1(=O)=O	none
C[C@H](CO)N1C[C@H](C)[C@H](CN(C)C(=O)Nc2ccccc2)Oc2ncc(C#Cc3ccccc3)cc2C1=O	none (no result: GASC1 inh)
COC(=O)c1cnn(-c2ccccc2)c1C=Nc1ccc(C)cc1	none (no result: T cruzi growth-1, GASC1 inh)
C[C@H](CO)N1C[C@H](C)[C@@H](CN(C)C(=O)Nc2ccc(C(F)(F)F)cc2)OCCCC[C@H](C)Oc2ccc(NC(=O)c3ccccc3)cc2C1=O	T cruzi growth-1 101.1 (no result: IDH1 mut inh) | T cruzi growth-2 109.9 | T cruzi growth-3 113.3 | 3T3 cytotox 36.3 | 3T3 cytotox 2 52.4
Cc1cccc(NC(=O)CSc2nnc(-c3ccncc3)n2-c2ccc(C)c(C)c2)c1	none (no result: T cruzi growth-1, GASC1 inh)
O=C(CSc1ncccc1C(=O)O)Nc1ccc(Oc2ccccc2)cc1	none (no result: T cruzi growth-1, GASC1 inh)
CC(C)(O)CCC(=O)C(C)(O)C1C(O)CC2(C)C3CC=C4C(CC(O)C(OC5OC(CO)C(O)C(O)C5O)C4(C)C)C3(C)C(=O)CC12C (stereo unspecified)	none (no result: T cruzi growth-1, GASC1 inh)
CN1c2ccc(-c3cccc(F)c3)cc2[C@H]2[C@H](CCN2C(=O)C2CC2)[C@@H]1CO	T cruzi growth-1 117 (no result: IDH1 mut inh) | T cruzi growth-2 102 | T cruzi growth-3 inactive | 3T3 cytotox inactive | 3T3 cytotox 2 inconclusive
Cn1c(SCC(=O)N2c3ccccc3Sc3ccccc32)nnc1-c1ccccc1Cl	none (no result: T cruzi growth-1, GASC1 inh)
O=C(N/N=C/c1ccc(-c2ccccc2)c(F)c1)c1ccccn1	none (no result: T cruzi growth-1, GASC1 inh)
O=C(CSc1nnc(-c2ccco2)n1-c1cccc2ccccc12)Nc1ccc(C(=O)O)cc1	none (no result: T cruzi growth-1, GASC1 inh)
COc1ccc(OC(C)C(=O)Nc2ccncc2)cc1 (stereo unspecified)	none (no result: T cruzi growth-1, GASC1 inh)
O=C(CSc1nc(-c2ccccc2)cc(=O)[nH]1)Nc1ccc(Cl)cc1	none (no result: T cruzi growth-1, GASC1 inh)
C/C=C/c1ccc2c(c1)O[C@@H](CN(C)Cc1ccncc1)[C@@H](C)CN([C@H](C)CO)S2(=O)=O	T cruzi growth-1 103 | T cruzi growth-2 96 | T cruzi growth-3 inactive | 3T3 cytotox inactive | 3T3 cytotox 2 57

Source: PubChem BioAssay
